Laboratory results as given in ChEMBL document CHEMBL3097991, “A novel indigoid anti-tuberculosis agent” (Bioorg Med Chem Lett, 2014).
Converted amounts (≈) assume the structure as drawn.

Key:
[1] = test system: Mycobacterium tuberculosis; experiment: Ratio of MIC for Mycobacterium tuberculosis H37Rv in presence of 4% BSA to MIC for Mycobacterium tuberculosis H37Rv; format: functional
[2] = test system: Mycolicibacterium smegmatis; experiment: Antimicrobial activity against Mycobacterium smegmatis; format: functional
Staphylococcus aureus = experiment: Antimicrobial activity against Staphylococcus aureus; format: functional
[3] = test system: Mycobacterium tuberculosis; experiment: Ratio of MIC for Mycobacterium tuberculosis H37Rv by low oxygen recovery assay to MIC for Mycobacterium tuberculosis H37Rv; format: functional
Candida albicans = experiment: Antimicrobial activity against Candida albicans; format: functional
Vero = experiment: Cytotoxicity against african green monkey Vero cells; format: cell-based; details: Chlorocebus sabaeus
[4] = test system: Mycobacterium tuberculosis; experiment: Antimicrobial activity against Mycobacterium tuberculosis H37Rv in presence of 4% BSA; format: functional
[5] = test system: Mycobacterium tuberculosis; experiment: Ratio of MIC for Mycobacterium tuberculosis H37Rv in presence of 10% FBS to MIC for Mycobacterium tuberculosis H37Rv; format: functional
[6] = test system: Mycobacterium tuberculosis; experiment: Antimicrobial activity against Mycobacterium tuberculosis H37Rv in presence of 10% FBS; format: functional
[7] = test system: Mycobacterium tuberculosis; experiment: Antimicrobial activity against Mycobacterium tuberculosis H37Rv infected in african green monkey Vero cells; format: functional
Escherichia coli = experiment: Antimicrobial activity against Escherichia coli; format: functional
[8] = test system: Mycobacterium tuberculosis; experiment: Antimicrobial activity against Mycobacterium tuberculosis H37Rv by low oxygen recovery assay; format: functional
Outline: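 MIC determined against M. tuberculosis H37Rv held in the non-replicating phenotype under low oxygen, with growth assessed after recovery.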

Row | SMILES | Ratio [1] | MIC [2] | MIC (Staphylococcus aureus) | Ratio [3] | MIC (Candida albicans) | IC50 (Vero) | MIC [4] | Ratio [5] | MIC [6] | MIC [7] | MIC (Escherichia coli) | MIC [8]
1 | O=C1C=Cc2nocc2/C1=C1/Nc2ccccc2C1=O | 3.7 | > 50 µM | > 50 µM | 10 | > 50 µM | > 32 µM | 2.1 µM | 1 | 0.57 µM | 0.57 µM (≈ 0.151 µg/mL) | > 50 µM | 5.3 µM (≈ 1.4 µg/mL)
2 | O=C1/C(=C2\Nc3ccccc3C2=O)Nc2ccccc21 [INDIGO] | – | – | – | – | – | – | – | – | – | > 32 µM | – | –
3 | O=C1Nc2ccccc2/C1=C1/Nc2ccccc2C1=O [INDIRUBIN] | – | – | – | – | – | – | – | – | – | > 32 µM | – | –
4 | O=C1Nc2ccccc2/C1=C1\C(=O)Nc2ccccc21 [ISOINDIGO] | – | – | – | – | – | – | – | – | – | 27 µM (≈ 7.08 µg/mL) | – | –
5 | NNC(=O)c1ccncc1 [ISONIAZID] | – | 18.9 µM (≈ 2.59 µg/mL) | – | – | – | > 100 µM | 0.45 µM | – | 0.24 µM | 0.22 µM (≈ 0.0302 µg/mL) | – | > 100 µM
6 | CO[C@H]1/C=C/O[C@@]2(C)Oc3c(C)c(O)c4c(O)c(c(/C=N/N5CCN(C)CC5)c(O)c4c3C2=O)NC(=O)/C(C)=C\C=C\[C@H](C)[C@H](O)[C@@H](C)[C@@H](O)[C@@H](C)[C@H](OC(C)=O)[C@@H]1C [RIFAMPIN] | – | 16.7 µM (≈ 13.7 µg/mL) | – | – | – | > 182 µM | 0.089 µM | – | 0.21 µM | 0.038 µM (≈ 0.0313 µg/mL) | – | 0.49 µM (≈ 0.403 µg/mL)
